Hits are enriched below; roughly 5.8% of the tested compounds scored in any of these assays.
T cruzi growth-1 = T. cruzi proliferation inhibition; hit rate 5.9% among 77,000; AID 624255; T. cruzi beta-gal in NIH3T3, GalScreen luminescence, 90 h; inhibition, % at 8.34 µM;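 active = mean inhibition above about 93%, with at least 55% of replicates each passing it, limit read from the data, passing the limit was not always enough; inconclusive = only one of those two conditions holds; inactive = neither condition holds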
Pf Dd2 inh = inhibitors of Plasmodium falciparum Dd2 growth | P. falciparum Dd2 growth, SYBR Green, 72 h; stronger effect = lower value | activity change, % at 10 µM | hit rate 2.3% among 94,000; in the data active = activity change below about -80%; inconclusive = no clear call, values can overlap the other calls
IDH1 mut inh = inhibitors of human IDH1 R132H | AID 624101 | inhibition, % at 10 µM | hit rate 0.18% among 70,000 | O75874 | IDH1 R132H reductase, diaphorase/resazurin fluorescence, 60 min; in the data active = inhibition above about 34%; inconclusive = no clear call, values can overlap the other calls; inactive = below about 11%
Target sequence (O75874 whole entry R132H): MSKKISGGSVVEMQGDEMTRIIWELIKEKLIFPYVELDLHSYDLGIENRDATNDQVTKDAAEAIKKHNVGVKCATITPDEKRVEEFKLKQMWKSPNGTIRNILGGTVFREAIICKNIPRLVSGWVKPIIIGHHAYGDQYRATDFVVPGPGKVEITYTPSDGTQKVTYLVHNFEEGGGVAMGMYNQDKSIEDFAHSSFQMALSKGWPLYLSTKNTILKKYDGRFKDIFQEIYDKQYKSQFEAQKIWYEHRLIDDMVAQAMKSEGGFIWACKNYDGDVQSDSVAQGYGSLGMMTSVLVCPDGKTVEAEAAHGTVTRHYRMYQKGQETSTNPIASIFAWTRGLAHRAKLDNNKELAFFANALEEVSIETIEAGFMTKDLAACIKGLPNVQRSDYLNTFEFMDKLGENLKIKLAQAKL
KDM4C inh = inhibitors of human demethylase GASC-1 KDM4C | GST-KDM4C 2-372, H3K9me3 peptide, LANCE TR-FRET | hit rate 0.15% among 96,000 | Q9H3R0 | inhibition, % at 12.5 µM | AID 720574;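 active = mean replicate inhibition above about 25%, with at least 55% of replicates also reaching it, limit read from the data, passing the limit was not always enough; inconclusive = only one of those two conditions met; inactive = neither condition met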
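material = GST-tagged GASC-1 (JMJD2C) catalytic fragment, aa 2-372 | amount = enzyme final amount 10 nM | medium = HEPES buffer, pH 7.5, plus ascorbate | also added = H3K9me3 peptide substrate, Fe(II), 2-oxoglutarate | dosing = single dose | times = 30 min demethylation and 1 h detection at room temperature | detection = LANCE TR-FRET | read-out basis = Fall in 671/618 emission ratio as inhibition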
T cruzi growth-2 = inhibitors of T. cruzi proliferation; shares compounds with T cruzi growth-1; AID 651739; inhibition, % at 8.35 µM; T. cruzi beta-gal in NIH3T3, GalScreen luminescence, 90 h; hit rate 72% among 5,600;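 active = mean replicate inhibition above about 95% and at least 55% of replicates individually reaching it, limit read from the data; inconclusive = only one of the two criteria is met; inactive = neither criterion is met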
T cruzi growth-3 = Trypanosoma cruzi proliferation inhibition. shares compounds with T cruzi growth-1. T. cruzi beta-gal in NIH3T3, GalScreen luminescence, 90 h. inhibition, % at 2.09 µM. hit rate 21% among 5,600;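 active = mean inhibition above about 95%, with at least 55% of replicates also reaching it, limit read from the data; inconclusive = meets just one of the two conditions; inactive = meets neither condition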
3T3 cytotox = NIH/3T3 (mouse) viability loss; shares compounds with T cruzi growth-1; NIH/3T3 viability, CellTiter-Glo ATP luminescence, 90 h; cytotoxicity (signal decrease), % at 8.35 µM; hit rate 14% among 5,600;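 active = mean signal decrease across replicates above about 35% based on untreated-well scatter, with enough replicates individually passing, limit read from the data; inconclusive = no rule stated though some were filed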
3T3 cytotox 2 = NIH/3T3 (mouse) viability loss; shares compounds with T cruzi growth-1; NIH/3T3 viability, CellTiter-Glo ATP luminescence, 90 h; inhibition, % at 24.9 µM; hit rate 56% among 5,600;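 active = mean loss of cell viability signal at or above a set limit, and enough replicates individually reaching it; inconclusive = meets only the mean limit or only the replicate share; inactive = meets neither condition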
Numbers stand for hits; – = inactive; ? = inconclusive; · = not tested or not shown.

SMILES	T cruzi growth-1	Pf Dd2 inh	IDH1 mut inh	KDM4C inh	T cruzi growth-2	T cruzi growth-3	3T3 cytotox	3T3 cytotox 2
CCC(Sc1nc(C)cc(C)n1)C(=O)N1c2ccccc2Sc2ccccc21 (stereo not given)	·	·	–	·	·	·	·	·
C[C@H](CO)N1C[C@H](C)[C@H](CN(C)C(=O)Cc2ccncc2)Oc2cc(C3=CCCCC3)ccc2S1(=O)=O	–	–	?	–	·	·	·	·
Cc1ccc(OCC(=O)Nc2cccc3ncccc23)c(C)c1	·	·	–	·	·	·	·	·
O=C(CSCc1ccccc1Br)Nc1cccnc1	·	·	–	·	·	·	·	·
N#C[C@H]1N[C@@H](CO)[C@@H]1c1ccc(C#Cc2ccccc2F)cc1	99.1	–	·	–	96.6	–	–	105.7
COc1ccc(CN(C)C[C@H]2OCCCC[C@H](C)Oc3ccc(NC(=O)Nc4ccc5c(c4)OCO5)cc3C(=O)N([C@H](C)CO)C[C@H]2C)cc1	105	–	·	–	?	?	–	78
C[C@@H]1CN([C@@H](C)CO)C(=O)c2cccc(NC(=O)c3ccncc3)c2O[C@H]1CN(C)Cc1ccc(-c2ccccc2)cc1	105	–	·	–	–	–	–	55
O=C(NCc1ccc(F)cc1)[C@H]1[C@H](CO)[C@H]2Cn3c(cccc3=O)[C@@H]1N2Cc1cccnc1	99.1	–	·	–	–	–	–	–
O=C(Nc1ccc(F)cc1)N1CCCCN2[C@H](CO)[C@H](c3ccc(C#CC4CC4)cc3)[C@@H]2C1	106	–	·	–	107	–	–	–
C[C@@H]1CN([C@H](C)CO)C(=O)c2ccccc2-c2ccccc2CO[C@H]1CN(C)S(=O)(=O)c1cccc(C#N)c1	?	–	·	–	–	–	–	–
COc1ccc(CN(C)C[C@H]2OCCCC[C@H](C)Oc3ccc(NC(=O)Nc4ccccc4)cc3C(=O)N([C@@H](C)CO)C[C@H]2C)cc1	?	–	·	–	109	–	–	34
C[C@@H]1CN([C@H](C)CO)S(=O)(=O)c2ccc(-c3cccc(C#N)c3)cc2O[C@@H]1CN(C)C(=O)c1ccc(F)cc1	101	–	–	–	102	–	?	88
COc1ccc(S(=O)(=O)N(C)C[C@H]2Oc3cc(C4=CCCC4)ccc3S(=O)(=O)N([C@H](C)CO)C[C@H]2C)cc1	122	–	–	–	103	–	–	57
C[C@@H]1CCCCO[C@H](CN(C)C(=O)Nc2ccc3c(c2)OCO3)[C@@H](C)CN([C@H](C)CO)C(=O)c2cc(NC(=O)Nc3ccc(C(F)(F)F)cc3)ccc2O1	–	–	·	–	·	·	·	·
CCC(=O)NC(c1ccccc1OC)c1c(O)ccc2ccccc12 (stereo not given)	·	·	–	·	·	·	·	·
COc1ccccc1C#Cc1ccc2c(c1)O[C@H](CN(C)Cc1ccncc1)[C@@H](C)CN([C@@H](C)CO)S2(=O)=O	127	–	–	–	–	98	74	104
C[C@H]1CN([C@@H](C)CO)C(=O)c2cccc(NC(=O)Nc3ccc(F)cc3)c2O[C@@H]1CN(C)Cc1ccc(-c2ccccc2)cc1	–	–	–	–	·	·	·	·
C[C@@H]1CCCCO[C@H](CN(C)C(=O)Nc2ccc(C(F)(F)F)cc2)[C@H](C)CN([C@@H](C)CO)C(=O)c2cc(NC(=O)Nc3ccc(C(F)(F)F)cc3)ccc2O1	116.1	–	·	–	108.0	113.3	–	–
CC(C)NC(=O)N(C)C[C@@H]1Oc2cc(C#Cc3cccc(F)c3)ccc2S(=O)(=O)N([C@@H](C)CO)C[C@H]1C	–	–	–	–	·	·	·	·
OC[C@@H]1[C@H](c2ccc(C#CC3(O)CCCC3)cc2)[C@@H]2CN(Cc3cncnc3)CCCCN12	?	–	·	–	97.8	–	–	–
CS(=O)(=O)N1[C@@H](C#N)[C@@H](c2ccc(C#CC3CC3)cc2)[C@@H]1CO	103.1	–	·	–	107.4	?	–	–
C[C@H](CO)N1C[C@H](C)[C@H](CN(C)C(=O)c2ccncc2)Oc2cc(C3=CCCC3)ccc2S1(=O)=O	?	–	–	–	99	–	–	–
CC(=O)c1cccc(NC(=O)C(C)NS(=O)(=O)c2ccc(Br)cc2)c1 (stereo not given)	·	·	–	·	·	·	·	·
O=C(COc1ccc(N2CC(C(=O)O)CC2=O)cc1)Nc1ccc(Cl)c(Cl)c1 (stereo not given)	·	·	–	·	·	·	·	·
Cc1cc(C)c2nc(-c3ccccn3)cc(C(=O)Nc3cccc(Cn4cccn4)c3)c2c1	·	·	–	·	·	·	·	·
SMILES	T cruzi growth-1	Pf Dd2 inh	IDH1 mut inh	KDM4C inh	T cruzi growth-2	T cruzi growth-3	3T3 cytotox	3T3 cytotox 2
Cc1ccccc1-c1ccc([C@@H]2[C@H](CO)N3CCCCN(S(=O)(=O)c4cn(C)cn4)C[C@@H]23)cc1	–	–	·	–	·	·	·	·
CC(C)(O)/C(=C/C#N)n1cccn1	·	·	–	·	·	·	·	·
C[C@@H]1CN([C@@H](C)CO)C(=O)CCCn2cc(nn2)CO[C@@H]1CN(C)C(=O)c1ccc(N2CCN(C)CC2)cc1	–	–	–	–	·	·	·	·
CC(C)C#Cc1ccc([C@@H]2[C@H]3CN(C(=O)Nc4ccccc4)CCCCN3[C@H]2CO)cc1	?	–	·	–	–	–	88.1	105.9
O=C(Nc1ccccc1)[C@@H]1[C@@H](CO)[C@@H]2Cn3c(cccc3=O)[C@H]1N2Cc1ccncc1	99.7	–	·	–	?	–	–	–
Cc1ccccc1-c1ccc([C@H]2[C@@H](CO)N3CCCCN(S(=O)(=O)c4cn(C)cn4)C[C@@H]23)cc1	115	–	·	–	–	–	–	32
C[C@H](CO)N1C[C@H](C)[C@@H](CN(C)Cc2ccc(Oc3ccccc3)cc2)Oc2c(NC(=O)Nc3ccc4c(c3)OCO4)cccc2C1=O	?	–	·	–	109	–	–	–
COc1ccc(NC(=O)N2CCCCN3[C@H](C2)[C@H](c2ccc(C4=CCCC4)cc2)[C@@H]3CO)cc1	–	–	·	·	·	·	·	·
CC(C)CC#Cc1ccc2c(c1)O[C@H](CN(C)C(=O)Cc1ccccc1)[C@@H](C)CN([C@@H](C)CO)S2(=O)=O	126.9	–	–	–	103.7	111.2	–	104.5
CCN(C[C@@H]1N[C@@H](CO)[C@H]1c1ccc(-c2ccc(F)cc2)cc1)C(=O)CN(C)C	109	-81	·	–	100	–	?	104
COc1ccc(S(=O)(=O)N(C)C[C@H]2Oc3cc(C4=CCCC4)ccc3S(=O)(=O)N([C@@H](C)CO)C[C@H]2C)cc1	122	–	–	–	101	105	45	54
COc1ccccc1C#Cc1ccc2c(c1)O[C@@H](CN(C)Cc1ccncc1)[C@@H](C)CN([C@H](C)CO)S2(=O)=O	98	–	–	–	102	104	–	–
COc1ccc(C(=O)NCC(=O)Nc2cc(OC)ccc2OC)cc1	·	·	–	·	·	·	·	·
CCCNC(=O)[C@H]1[C@H](CO)[C@H]2Cn3c(ccc(C4=CCCCC4)c3=O)[C@@H]1N2Cc1cocn1	–	–	·	–	·	·	·	·
O=C(O)[C@H]1O[C@@H](Oc2cc(O)c3c(=O)c(-c4ccc(O)cc4)coc3c2)[C@H](O)[C@@H](O)[C@@H]1O	·	·	–	·	·	·	·	·

Screening results: PubChem BioAssay, Broad Institute
